Compound activity deposited in PubChem by The Scripps Research Institute Molecular Screening Center.
HCV core dimer: HCV core protein dimerization inhibition; TR-FRET GST/Flag-core106 dimerization, 1536-well; inhibition, % at 5 µM; actives 0.33% (n = 300,000); AID 1899;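 active means inhibition above the mean of all tested compounds plus 3 SD, set per screening campaign, cut at about 45% in these data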
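Assay system: tagged HCV core106 pair (GST and Flag); medium: KF-containing HEPES buffer, pH 7.45, DTT, CHAPS, BSA; also added: Eu donor and XL665 acceptor anti-tag antibodies; dosing: 5 µM single dose; timing: compound-protein-antibody incubation 4 h at 22.5 °C; signal: TR-FRET 671 and 617 nm emission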
NS3 helicase inh: HCV NS3 helicase inhibition. NS3 helicase DNA unwinding, Cy5 molecular beacon fluorescence. inhibition, % at 10.9 µM. actives 0.56% (n = 290,000);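 active means inhibition above the mean of all tested compounds plus 3 SD, set per campaign, cut at about 35% in these data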
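test system = hepatitis C virus NS3 helicase domain fragment enzyme | reagent = annealed dual-labelled DNA beacon duplex, ATP-started | times = 1 h at 25 °C | detection = Cy5 fluorescence, 0 and 60 min reads | read-out basis = percent inhibition from t60/t0 fluorescence ratio | control set = DMSO and thioflavine S | replication = one well per compound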
TAAR1 antag: antagonists of human TAAR1; Q96RJ0; CHO RD-HGA16 TAAR1, Fluo-8 calcium fluorescence, antagonist; inhibition, % at 3 µM; actives 1.5% (n = 360,000);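 active means inhibition above a per-plate cutoff, the mean inhibition of test compounds on that plate plus 3 SD, cut at about 49% in these data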
Target sequence (Q96RJ0 whole entry, looked up): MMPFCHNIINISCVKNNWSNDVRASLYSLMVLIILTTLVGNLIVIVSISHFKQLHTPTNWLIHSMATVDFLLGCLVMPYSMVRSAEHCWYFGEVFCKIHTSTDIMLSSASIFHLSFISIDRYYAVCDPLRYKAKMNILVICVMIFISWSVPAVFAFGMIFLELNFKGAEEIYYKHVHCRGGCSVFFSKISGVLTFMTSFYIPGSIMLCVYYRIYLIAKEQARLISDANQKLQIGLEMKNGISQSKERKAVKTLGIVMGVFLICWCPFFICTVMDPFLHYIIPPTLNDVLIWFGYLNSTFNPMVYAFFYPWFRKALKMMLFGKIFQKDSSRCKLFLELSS
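Test system – hTAAR1-expressing CHO RD-HGA16 cells, Gα16-coupled · Also added – β-PEA at EC80 concentration, post-compound challenge · Compound – 3 µM, single point · Incubation – dye loading 75 min at 37 °C, then 30 min room temperature · Measured by – Fluo-8 intracellular calcium dye fluorescence, real-time kinetic reads · Benchmarks – vehicle and agonist controls · Replicates – singlicate, one well per test compound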
rCAG RNA binder: r(CAG) repeat RNA binding. inhibition, % at 3 µM. actives 1.3% (n = 370,000). TO-PRO-1 dye displacement fluorescence. AID 651821;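 active means inhibition above the plate cutoff, the mean of all test compounds on that plate plus 3 SD, cut at about 35% in these data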;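 further: higher means more dye released from RNA so lower well fluorescence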
TAAR1 agonist: human TAAR1 agonism; actives 0.99% (n = 360,000); activation, % at 3 µM; AID 624467; Q96RJ0; CHO RD-HGA16 TAAR1, Fluo-8 calcium fluorescence; vehicle wells 0%, saturating PEA agonist 100%;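 active means activation above the mean activation of all test compounds in the run plus 3 SD, cut at about 38% in these data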
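Test system: RD-HGA16 (CHO) cells co-expressing Gα16 and hTAAR1 | Doses: Single dose, 3 µM | Schedule: 17-24 h seeding, 75 min 37 °C dye, 30 min RT | Evaluation: % activation from peak over basal fluorescence ratio, DMSO-to-PEA scaled | Technique: Kinetic Fluo-8 calcium fluorescence | Benchmarks: Low control DMSO, high control PEA (EC100)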
Large screens that a line does not name were inactive. Hits are enriched below; roughly 3.7% of the tested compounds scored in any of these assays.

COC(=O)[C@]12C[C@H](CC(=O)N3CCCC3)C(=O)N(CCC3=CCCCC3)C1=C[C@H](C1CCCC1)O[C@@H]2C	none (no result: HCV core dimer, NS3 helicase inh, TAAR1 antag, TAAR1 agonist)
C=CCN(C(=O)[C@@H](C)[C@@H](O)c1ccc(Cl)cc1)c1ccccc1	none (no result: HCV core dimer, NS3 helicase inh, TAAR1 antag, TAAR1 agonist)
CCOC(=O)[C@@]12CN(C(=O)OC(C)(C)C)CC=C1N(Cc1ccc(OC)cc1)C(=O)[C@H]2CC(=O)NCc1cccc2ccccc12	none (no result: HCV core dimer, NS3 helicase inh, TAAR1 antag, TAAR1 agonist)
Cc1cccc(Cn2cc(CN3CC(N4CCN(CCOC(=O)c5cc6ccccc6o5)CC4)CS3(=O)=O)nn2)c1 (stereo not drawn)	none (no result: HCV core dimer, NS3 helicase inh, TAAR1 antag, TAAR1 agonist)
COC(=O)[C@]12C[C@H](CC(=O)N3CCSCC3)C(=O)N(Cc3ccc(Cl)cc3Cl)C1=C[C@H](C1CCCC1)O[C@@H]2C	none (no result: HCV core dimer, NS3 helicase inh, TAAR1 antag, TAAR1 agonist)
Cc1ccc(C(C(=O)NCc2ccc(F)cc2)N(CCCO)C(=O)C2COc3ccccc3O2)o1 (stereo not drawn)	TAAR1 antag 52
Cc1ccc(S(=O)(=O)N(C)C)cc1NC(=O)COc1ccccc1C(=O)Nc1ccccc1	TAAR1 antag 55 (no result: NS3 helicase inh)
CCn1c2ccccc2c2cc(/C=N/NC(=O)c3cccc(C)c3)ccc21	HCV core dimer 48
O=C(COC(=O)c1cccc(S(=O)(=O)N2CCc3ccccc3C2)c1)NCc1ccco1	HCV core dimer 51
CC1(C(=O)NCc2ccc(Cl)c(Cl)c2)Oc2cccnc2NC1=O (stereo not drawn)	TAAR1 agonist 53
CCOc1ccc(NC(=O)COC(=O)c2ccc3c(c2)C(=O)N(CCc2ccccc2)C3=O)cc1	TAAR1 agonist 38
CCOC(=O)C(Cc1ccc(O)cc1)NC(=O)CCc1c[nH]c2ccccc12 (stereo not drawn)	TAAR1 agonist 40
COC(=O)[C@]12C=CCN1[C@@H](c1ccc(Cl)cc1)c1c(c3ccccc3n1S(=O)(=O)c1ccc(C)cc1)C2	none (no result: HCV core dimer, NS3 helicase inh, TAAR1 antag, TAAR1 agonist)
COc1cc(OC)c(N(C)S(=O)(=O)c2cccc(C(=O)OCC(=O)NCc3ccco3)c2)cc1Cl	TAAR1 antag 51
O=C(CSc1cn[nH]n1)Nc1ccc(Cl)cc1Cl	none
COCCCN1C(=O)[C@H](CC(=O)NCCCN2CCCC2=O)[C@]2(C(=O)OC)CCCCC=C12	none (no result: HCV core dimer, NS3 helicase inh, TAAR1 antag, TAAR1 agonist)
O=C(Nc1cccc(S(=O)(=O)N2CCCC2)c1)c1cc(S(=O)(=O)N2CCOCC2)ccc1F	none (no result: NS3 helicase inh)
CCn1c(SCc2ccc(C(=O)Nc3cc(C)cc(C)c3)cc2)nnc1-c1ccncc1	TAAR1 antag 59
CSc1nc(N(C)CCO)c2sc3nc(-c4ccco4)c4c(c3c2n1)CCC4	HCV core dimer 80 (no result: TAAR1 antag, rCAG RNA binder, TAAR1 agonist)
COC(=O)C1=C(CSc2nc3c(cc2C#N)CN(C)CC3)OC(N)=C(C#N)C1c1ccccc1F (stereo not drawn)	none (no result: TAAR1 antag, rCAG RNA binder, TAAR1 agonist)
NS(=O)(=O)c1ccc(CCNC(=O)C2CCCN(S(=O)(=O)c3cccnc3)C2)cc1 (stereo not drawn)	none
C=CCN1C(=O)/C(=C/c2ccc(N(C)C)cc2)S/C1=N\c1nnc(CC)s1	none (no result: HCV core dimer, TAAR1 antag, rCAG RNA binder, TAAR1 agonist)
Clc1ccc([C@H]2OC[C@@]3(CNCCN4CCOCC4)CS[C@H](c4ccc(Cl)cc4)N23)cc1	none (no result: HCV core dimer, NS3 helicase inh, TAAR1 antag, TAAR1 agonist)
CCCCN1C(=O)C(CC(=O)NCCc2ccccn2)CC(C(=O)N(C)C)=C1C (stereo not drawn)	none (no result: HCV core dimer, NS3 helicase inh)
COC(=O)c1c(C)oc2ccc(N(C(=O)c3ccncc3)S(=O)(=O)c3ccc4ccccc4c3)cc12	TAAR1 antag 49.9
COc1ccc(Nc2nc(-c3sc(NC(C)=O)nc3C)cs2)cc1	HCV core dimer 59 (no result: TAAR1 antag, rCAG RNA binder, TAAR1 agonist)
Cc1ccc(-n2c(Cc3cccs3)nnc2SCc2ccc([N+](=O)[O-])cc2)cc1	none (no result: HCV core dimer, NS3 helicase inh, TAAR1 antag, TAAR1 agonist)
COc1ccc(CNC(=O)CSc2nc3c([nH]2)c(=O)n(C)c(=O)n3C)cc1	none (no result: HCV core dimer, NS3 helicase inh, TAAR1 antag, TAAR1 agonist)
O=C(Nc1cccc(S(=O)(=O)N2CCOCC2)c1)c1cc(S(=O)(=O)N2CCOCC2)c(Cl)cc1Cl	TAAR1 antag 76.2 (no result: HCV core dimer, NS3 helicase inh)
OCCNc1c2ccccc2nc2c(F)c(F)c(F)c(F)c12	none
O=c1c2ccc([N+](=O)[O-])cc2ncn1CCOc1ccc(Cl)cc1	TAAR1 antag 64
Cc1nc2nc(C)n(CCN3CCOCC3)c(=O)c2c(-c2cccc([N+](=O)[O-])c2)c1C(=O)CCCCCCCCCCN1CCC(c2ccccc2)(c2ccccc2)CC1	TAAR1 antag 49 (no result: HCV core dimer, NS3 helicase inh)
O=C1N[C@@H](Cc2ccccc2)COC(=O)[C@H](Cc2ccc(F)cc2)C/C=C\C[C@@H]1CC(=O)N(CCO)Cc1ccccc1	none (no result: HCV core dimer, NS3 helicase inh)
COc1ccc(C(=O)Nc2ccc(Cl)c(S(=O)(=O)N3CCOCC3)c2)cc1	TAAR1 antag 61.0 (no result: HCV core dimer, NS3 helicase inh)
CC(=O)Nc1ccc(S(=O)(=O)N(C)c2ccc(OCC(=O)Nc3ccccc3C(C)=O)cc2)cc1	TAAR1 antag 55 (no result: HCV core dimer, NS3 helicase inh)
C/C(=N\NC(=O)c1ccc(O)cc1)c1ccc(N2CCOCC2)cc1	none
O=C(/C=C\c1ccco1)Nc1nc(-c2ccc3ccccc3c2)cs1	TAAR1 antag 49
Cc1ccc(NC2=C/C(=N\S(=O)(=O)c3cccs3)c3ccccc3C2=O)c(C)c1	HCV core dimer 52 (no result: TAAR1 antag, rCAG RNA binder, TAAR1 agonist)
Nc1[nH]c(C(=O)c2ccc(Br)cc2)c(-c2cccc3ccccc23)c1C(=O)NCCc1c[nH]c2ccccc12	none (no result: HCV core dimer, NS3 helicase inh)
O=C(Cn1cnc2ccccc2c1=O)N1CCN(C(=O)C2CCCO2)CC1 (stereo not drawn)	none (no result: HCV core dimer, NS3 helicase inh, TAAR1 antag, TAAR1 agonist)
